Hit rate of the full screen: of about 260,000 compounds, about 960 (0.37%) were called active. The entries come from a sample that favours actives as a whole. A number with no mark means an inactive call.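 How the source made its calls: active means mean E-selectin-positive cell signal at least 10% of the positive control, reached in at least 60% of replicates, without over 20% cell loss; inconclusive means no rule given, readout overlaps actives, possibly toxicity-flagged; inactive means the rest, including those meeting only one limit.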
What follows are compounds tested against E-selectin (Homo sapiens) (UniProt P16581) (assay: inducers of endothelial E-selectin expression – imaging, HUVEC, immunofluorescence imaging, single point, primary screen (AID 686992;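 further: signal is the percent of cells scored E-selectin positive by PE staining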)). Settings: at 7.58 µM, stronger effect = higher value, normalized: neutral wells 0, TNF-alpha wells 100.
E-selectin (Homo sapiens), sequence (P16581 whole entry, looked up): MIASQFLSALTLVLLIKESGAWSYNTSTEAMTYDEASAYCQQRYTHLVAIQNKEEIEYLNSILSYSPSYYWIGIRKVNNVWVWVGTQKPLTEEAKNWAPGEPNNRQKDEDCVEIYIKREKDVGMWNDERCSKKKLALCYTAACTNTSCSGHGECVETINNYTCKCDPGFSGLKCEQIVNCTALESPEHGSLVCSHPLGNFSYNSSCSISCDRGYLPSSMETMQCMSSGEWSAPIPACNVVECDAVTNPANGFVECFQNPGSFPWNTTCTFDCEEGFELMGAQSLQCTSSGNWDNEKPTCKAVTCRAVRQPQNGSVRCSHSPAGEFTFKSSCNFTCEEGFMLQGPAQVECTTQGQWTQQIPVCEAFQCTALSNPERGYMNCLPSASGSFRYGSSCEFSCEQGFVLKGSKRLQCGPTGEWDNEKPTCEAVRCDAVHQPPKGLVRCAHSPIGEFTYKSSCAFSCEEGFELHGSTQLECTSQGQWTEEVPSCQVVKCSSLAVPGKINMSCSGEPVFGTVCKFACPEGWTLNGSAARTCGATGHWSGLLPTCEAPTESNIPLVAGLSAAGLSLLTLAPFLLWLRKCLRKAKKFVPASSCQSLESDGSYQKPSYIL
Method in brief: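 Read-out basis: % PE-positive cells; Test system: HUVEC primary endothelial cells; Technique: immunofluorescence imaging; Dosing: single-point compound dose.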

| SMILES | activation |
| --- | --- |
| O=C(COC(=O)CCc1c[nH]c2ccccc12)Nc1cccc(Cl)c1 | 5.9% |
| C[C@H]1CN([C@@H](C)CO)C(=O)c2cc(Br)cnc2O[C@H]1CN(C)Cc1cccc(F)c1 | 87.1% (active) |
| COc1ccccc1CCn1cnc(-c2ccccc2)c1C(C)C | -0.038% |
| CCN1C(=O)N[C@@H]2C[C@H](C(=O)N3CCCC3)[C@H](C)[C@H](c3ccccc3)C[C@@H]21 | -0.199% |
| C[C@@H]1CN([C@H](C)CO)C(=O)c2cccc(NC(=O)Nc3cccc4ccccc34)c2O[C@@H]1CN(C)C(=O)Nc1cccc2ccccc12 | -0.224% |
| O=C(c1cccnc1)N1C[C@@H]2[C@H](c3ccccc31)[C@@H](CO)N2C(=O)Nc1ccc(F)cc1 | 0.778% |
| COC(=O)c1ccc2nc(-c3ccc(Cl)cc3)c(Cc3cccc(F)c3)n2c1 | -0.152% |
| CN(Cc1cccc2ncccc12)C(=O)CC1C(=O)NCCN1Cc1ccc(F)cc1 (configuration not stated) | 365% (active) |
| Cc1ccc(Nc2nc(Cl)c(C=O)s2)cc1 | 48.9% (active) |
| COc1ccc(S(=O)(=O)N(C)CC(=O)NCCCN2CCOCC2)cc1Cl | 0.0915% |
| Cc1coc2cc3oc(=O)c(CCC(=O)O)c(C)c3cc12 | 0.29% |
| CCOc1cnc(C(=O)NNC(=O)c2ccccc2Br)o1 | 180% (active) |
| CS(=O)(=O)N1[C@H](CO)[C@H](c2ccccc2)C12CN(C(=O)C1CC1)C2 | 0.098% |
| CN1C(=O)c2cc(NC(=O)C3CCCC3)ccc2OC[C@H]2O[C@H](CC(=O)NCc3ccccc3F)CC[C@H]21 | 0.0215% |
| CC1COc2ccccc2N1S(=O)(=O)c1ccccc1 (configuration not stated) | 0.485% |
| COc1cccc2cc(S(=O)(=O)c3ccc(C)cc3)/c(=N/NS(=O)(=O)c3ccc(C)cc3)oc12 | 0.616% |
| O=C(NC[C@H]1[C@@H](c2ccccc2)[C@H](CO)N1CC1CC1)c1cccnc1 | 0.036% |
| NC1=NC2(CCCCC2)N(c2ccc(F)cc2F)C(N)=N1 | 522% (active) |
| C[C@@H]1CN([C@H](C)CO)C(=O)c2c(c3ccccc3n2C)-c2ccccc2CO[C@@H]1CN(C)Cc1ccc(F)cc1 | -0.183% |
| O=C(N[C@H]1C=C[C@@H](CC(=O)N2CCc3ccccc3C2)O[C@@H]1CO)C1CCOCC1 | -0.136% |
| Nc1nc2c(ncn2[C@@H]2O[C@H](C(=O)N[C@@H](Cc3ccccc3)C(=O)NCc3ccccc3)[C@@H](O)[C@H]2O)c(=O)[nH]1 | -0.0025% |
| CSc1ccc(CN2CCC2(C)C(=O)NCc2ccccc2Br)cc1 (configuration not stated) | -0.129% |
| Cn1c(Nc2ccc(F)cc2)nc2cc(-c3ccsc3)sc2c1=O | 0.0175% |
| C[C@H](CO)N1C[C@H](C)[C@@H](CN(C)Cc2ccc(C(F)(F)F)cc2)Oc2ccc(NC(=O)CCC(F)(F)F)cc2C1=O | 63.1% (active) |
| CCC(=O)Nc1ccc2c(c1)OC[C@H](C)N(CC1CCOCC1)C[C@@H](C)[C@@H](OC)CN(C)C2=O | 0.195% |
| CCOC(=O)[C@]12CCC=C1N(Cc1ccco1)C(=O)[C@H](CC(=O)NCc1cccc(C(F)(F)F)c1)C2 | -0.145% |
| C[C@@H]1CN([C@@H](C)CO)C(=O)Cc2cc(NC(=O)C3CC3)ccc2O[C@@H]1CN(C)S(C)(=O)=O | -0.338% |

— PubChem BioAssay AID686992 (Broad Institute, 2013)
